Bioassay records from PubChem.
Only some compounds are listed: those with a hit (about 2.4% of all), similar ones and a draw of the others.
OPRM1-OPRD1 ag: agonists of OPRM1-OPRD1 heterodimerization, primary screen, cell-based, luminescence. cells. activation, % at 9.3 µM. 340,000 tested, 0.3% active. AID 504326, 2011
HTR5A inv ctr: HTR5A inverse agonists in luminescence cell assay, primary screen, counter-screen for OPRM1-OPRD1 heterodimer inverse agonist project, full-deck HTS; 5-hydroxytryptamine receptor 5A (Homo sapiens), P47898; 340,000 tested, 0.083% active; inhibition, % at 9.3 µM; HTR5A cell line, inverse agonism; AID 504634, 2011; in the data active = inhibition mostly above about 23%, no sharp cut-off; inactive = mostly below about 18%
Target sequence (P47898 whole entry, looked up): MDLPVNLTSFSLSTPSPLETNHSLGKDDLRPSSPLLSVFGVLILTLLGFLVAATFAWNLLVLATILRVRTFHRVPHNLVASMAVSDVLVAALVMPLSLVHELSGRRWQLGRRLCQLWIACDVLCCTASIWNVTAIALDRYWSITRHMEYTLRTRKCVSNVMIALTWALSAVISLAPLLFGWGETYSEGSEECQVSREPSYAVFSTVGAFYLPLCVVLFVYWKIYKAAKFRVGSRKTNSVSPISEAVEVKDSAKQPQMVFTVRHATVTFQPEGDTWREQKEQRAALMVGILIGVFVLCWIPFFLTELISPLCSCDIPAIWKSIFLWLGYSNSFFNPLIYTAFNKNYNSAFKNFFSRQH
HTR5A ag: HTR5A agonists in luminescence cell assay, primary screen, counter-screen for OPRM1-OPRD1 heterodimer agonist project, full-deck HTS; 5-hydroxytryptamine receptor 5A (Homo sapiens), P47898; cell-based; activation, % at 9.3 µM; 340,000 tested, 0.61% active; in the data active = activation mostly above about 9.5%, no sharp cut-off; inactive = mostly below about 7.6%
OPRM1-OPRD1 inv: inverse agonists of MOR-DOR heterodimerization, primary screen, cell-based, luminescence | cell-based MOR-DOR heterodimer luminescence, inverse agonism | Mu-type opioid receptor (Homo sapiens) + Delta-type opioid receptor (Homo sapiens), … | inhibition, % at 9.3 µM | 340,000 tested, 0.21% active; in the data active = inhibition above about 22%, passing the limit was not always enough
MC4R antagonist: MC4R antagonists of cAMP signaling, primary screen, cell-based, TR-FRET, antagonist arm of biased-ligand search; 360,000 tested, 0.48% active; MC4R-expressing cells, MTII-stimulated cAMP, LANCE TR-FRET; inhibition, % at 6.5 µM; AID 540295, 2011; Melanocortin receptor 4 (Homo sapiens), P32245;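 active = inhibition above its plate's cutoff, the mean of tested wells on that plate plus 3 SD, cut at about 29% in these data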
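System – human MC4R-expressing U2OS cells · Also added – Melanotan II · Dosing – one concentration, 6.5 µM nominal · Timing – 30-min compound, 1-h challenge, 1-h detection, room temperature · Measured by – Eu-cAMP/anti-cAMP TR-FRET, emission 671 nm · Replicates – singlicate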
MC4R barr agon: MC4R agonists recruiting beta-arrestin, primary screen, cell-based, luminescence, agonist arm of biased-ligand search; Melanocortin receptor 4 (Homo sapiens), P32245; activation, % at 8.9 µM; U2OS MC4R beta-arrestin complementation; percent of melanotan II response, DMSO zero; AID 540308, 2011; 360,000 tested, 0.98% active;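 active = activation above a per-plate cutoff, the mean activation of sample wells on that plate plus 3 SD, cut at about 8% in these data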
OPRM1-D1 ag cf: agonists of MOR-DOR heterodimerization, confirmation, cell-based, luminescence; shares compounds with OPRM1-OPRD1 ag; cells, luminescence complementation; activation, % at 9.3 µM; 830 tested, 45% active; AID 504904, 2011
HTR5A ag counter: HTR5A agonists in cells, counter-screen for OPRM1-OPRD1 heterodimer agonist project, cell-based, luminescence; shares compounds with OPRM1-OPRD1 ag; HTR5A agonist counterscreen; activation, % at 9.3 µM; 830 tested, 8% active; AID 504905, 2011; in the data active = activation above about 17%
Numbers stand for hits; i = inactive; nt = not tested or not shown. Cut-off read from the data, not from the text of the source, unless noted: active = activation above about 18%; inactive = the rest.

SMILES	OPRM1-OPRD1 ag	HTR5A inv ctr	HTR5A ag	OPRM1-OPRD1 inv	MC4R antagonist	MC4R barr agon	OPRM1-D1 ag cf	HTR5A ag counter
COc1ccc(C(CNC(=O)Cc2ccc(Cl)c(Cl)c2)N2CCCCC2)cc1 (centres undefined)	i	i	i	i	i	i	nt	nt
C[C@]12CCC3C(CC[C@H]4C[C@@H](O)CC[C@]34C)[C@H]1C=CC2=O (some centres undefined)	i	i	i	i	i	i	nt	nt
O=C1C(=O)c2ccccc2-c2ccccc21	40	i	i	i	i	i	i	i
COC(=O)C1=C(c2ccc(C(C)=O)cc2)C[C@@H]2CC[C@H]1N2C(=O)NCc1ccc(F)cc1	i	i	i	i	i	i	nt	nt
C=CCCC1(CC)C(=O)NC(=S)NC1=O	i	i	i	i	i	i	nt	nt
Cc1ccc(C[n+]2c(-c3ccc(C)cc3)cc(-c3ccc(C)cc3)cc2-c2ccc(C)cc2)cc1	68	i	23	i	i	56	i	i
COc1ccc(C(CNC(=O)Cc2ccc(Cl)c(Cl)c2)N(C)C)cc1 (centres undefined)	121	i	i	i	i	i	i	i
COc1cc2c(cc1OC)C(C(=O)N(C)C1CCCCC1)C1CCCCN1C2=O (centres undefined)	i	i	i	i	i	i	nt	nt
C[C@]12CC[C@H]3C(CCC4(O)CC(O)CC[C@]34C=O)C1=CC[C@H]2c1ccc(=O)oc1 (some centres undefined)	67	i	23	i	i	21	33	23
C=Cn1ccnc1P(=S)(c1nccn1C=C)C1CCCCC1	i	i	i	i	i	i	nt	nt
C[C@H]1CC[C@@H]2[C@@H](C)[C@H]3[C@H](C[C@H]4[C@@H]5CC=C6C[C@@H](O[C@@H]7O[C@H](CO)[C@H](O)[C@H](O[C@@H]8O[C@H](CO)[C@@H](O)[C@H](O)[C@H]8O)[C@H]7O[C@@H]7O[C@@H](C)[C@H](O)[C@@H](O)[C@H]7O)CC[C@]6(C)[C@H]5CC[C@]34C)N2C1	i	i	i	i	i	i	nt	nt
Cc1nc2c(=O)n(C)c(=O)nc-2n(C)n1	20	i	i	i	i	i	22	i
Cc1ccc(-n2cc(CNC(C)Cc3cnccn3)c(-c3cccc(C)c3)n2)cc1 (centres undefined)	42	i	i	i	i	i	i	i
CC(=O)OC1CC(OC2C(O)CC(OC3C(O)CC(OC4CCC5(C)C(CCC6C5CC(O)C5(C)C(C7=CC(=O)OC7)CCC65O)C4)OC3C)OC2C)OC(C)C1OC1OC(CO)C(O)C(O)C1O (centres undefined)	69	i	26	i	i	24	i	i
COc1ccc2c(c1)NP(=S)(c1ccccc1)N2C (centres undefined)	19	i	i	i	i	i	i	i
O=c1[nH]c(=O)n(CCc2ccccc2)c(O)c1C=NC1CC1	nt	nt	nt	nt	i	i	nt	nt
Cc1nonc1-c1nc(-c2nonc2N)n[nH]1	i	i	i	i	i	i	nt	nt
C[C@@H]1O[C@@H](O[C@H]2C[C@@H](O)[C@]3(CO)[C@@H]4C(CC[C@]3(O)C2)[C@@]2(O)CC[C@H](C3COC(=O)C3)[C@@]2(C)C[C@H]4O)[C@H](O)[C@H](O)[C@H]1O (some centres undefined)	73	i	i	i	i	28	i	i
C[C@@H]1CN([C@@H](C)CO)C(=O)CCCn2nncc2CO[C@H]1CN(C)C(=O)Oc1ccccc1	nt	nt	nt	nt	i	i	nt	nt
O=C1C(=O)c2cccc3cccc1c23	i	i	i	i	i	i	nt	nt
C[C@]12CC[C@H](O)C[C@H]1CC[C@@H]1[C@@H]2C[C@@H](O)[C@]2(C)[C@@H](C3=CC(=O)OC3)CC[C@]12O	69	i	34	i	i	24	40	30
CNC(=O)Nc1ccc(C(=O)N/N=C\C23CC[C@@H](O)CC2(O)CC[C@@H]2[C@@H]3CCC3(C)C(C4=CC(=O)OC4)CCC23O)cc1 (some centres undefined)	i	i	i	i	i	i	nt	nt
N=c1c[n+](CC23CC4CC(CC(C4)C2)C3)[n-]o1	24	i	i	i	i	i	36	i
C1CNC2NCCNC2N1 (centres undefined)	i	i	i	i	i	i	nt	nt
C=CCN1C[C@@H](C)N(C(c2ccc(C(=O)N(CC)CC)cc2)c2cccc(OC)c2)C[C@@H]1C (some centres undefined)	nt	i	i	nt	i	i	nt	i
SMILES	OPRM1-OPRD1 ag	HTR5A inv ctr	HTR5A ag	OPRM1-OPRD1 inv	MC4R antagonist	MC4R barr agon	OPRM1-D1 ag cf	HTR5A ag counter
O=P(Nc1ccccc1)(Nc1ccccc1)Oc1cccc(Cl)c1	i	i	i	i	i	i	nt	nt
COCCNC(=O)N1[C@H]2CC[C@@H]1C(C(=O)OC)=C(c1ccc(OC)c(OC)c1)C2	i	i	i	i	i	i	nt	nt
CC(Cc1cnccn1)NCc1c(C(=O)N2CCCCCCC2)nc2ccc(Cl)cn12 (centres undefined)	i	i	i	i	i	i	nt	nt
CC(=O)O[C@H]1[C@H]2O[C@]23[C@@H]2CC[C@]4(O)C[C@@H](O)CC[C@]4(C)C2CC[C@]3(C)[C@H]1c1ccc(=O)oc1 (some centres undefined)	75	i	33	i	i	24	301	i
CC12CCC(O)CC1CCC1C2CCC2(C)C(C3=CC(=O)OC3)CCC12O (centres undefined)	93	i	33	i	i	28	i	i
O=C1C2CCCC1C(N1CCCCC1)CC2 (centres undefined)	i	i	i	i	i	i	nt	nt
CN1CCCC(C(=O)c2ccc(Cl)cc2)C1 (centres undefined)	21	i	i	i	i	i	i	i
